Measurements published in ChEMBL document CHEMBL1157699, “New small-size peptides possessing antifungal activity” (Bioorg Med Chem, 2010).
Residues, ends and D or L forms follow the SMILES beside them.

Tests used:
Cryptococcus neoformans [1] = assay: Antifungal activity against Cryptococcus neoformans ATCC 32264 assessed as inhibition of fungal growth at 200 uM after 48 hrs by microbroth dilution method; assay type: functional; settings: ATCC 32264, 48 h
Summary of the method: (§1)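 Cryptococcus run by CLSI M-27 A2 microbroth dilution in RPMI-1640. Peptide was diluted from DMSO stock to final 200, 100, 50, 25, 12.5, 6.25 and 3.125 µM. Inoculum was 1–5 × 10^3 CFU/ml from 24 h, 35 °C Sabouraud-chloramphenicol slants. Incubation was 48 h at 35 °C, moist and dark. % inhibition was taken from OD405 against a DMSO-containing growth control. Amphotericin B served as the positive control; tests in duplicate.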

Cryptococcus neoformans [2] = assay: Antifungal activity against Cryptococcus neoformans ATCC 32264 assessed as inhibition of fungal growth at 100 uM after 48 hrs by microbroth dilution method; assay type: functional; settings: ATCC 32264, 48 h; summary of the method: as §1
Cryptococcus neoformans [3] = assay: Antifungal activity against Cryptococcus neoformans ATCC 32264 assessed as inhibition of fungal growth at 50 uM after 48 hrs by microbroth dilution method; assay type: functional; settings: ATCC 32264, 48 h; summary of the method: as §1
Cryptococcus neoformans [4] = assay: Antifungal activity against Cryptococcus neoformans ATCC 32264 assessed as inhibition of fungal growth at 25 uM after 48 hrs by microbroth dilution method; assay type: functional; settings: ATCC 32264, 48 h; summary of the method: as §1
Cryptococcus neoformans [5] = assay: Antifungal activity against Cryptococcus neoformans ATCC 32264 assessed as inhibition of fungal growth at 12.5 uM after 48 hrs by microbroth dilution method; assay type: functional; settings: ATCC 32264, 48 h; summary of the method: as §1
Cryptococcus neoformans [6] = assay: Antifungal activity against Cryptococcus neoformans ATCC 32264 assessed as inhibition of fungal growth at 6.25 uM after 48 hrs by microbroth dilution method; assay type: functional; settings: ATCC 32264, 48 h; summary of the method: as §1
Cryptococcus neoformans [7] = assay: Antifungal activity against Cryptococcus neoformans ATCC 32264 assessed as inhibition of fungal growth at 3.125 uM after 48 hrs by microbroth dilution method; assay type: functional; settings: ATCC 32264, 48 h; summary of the method: as §1
Candida albicans [8] = assay: Antifungal activity against Candida albicans ATCC 10231 assessed as inhibition of fungal growth at 200 uM after 24 hrs by microbroth dilution method; assay type: functional; settings: ATCC 10231, 24 h
Summary of the method: (§2)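 CLSI M-27 A2 broth microdilution in RPMI-1640. Peptides were taken from DMSO stocks to final 200–3.125 µM (twofold series). Inoculum was 1–5 × 10^3 CFU/ml from 24 h Sabouraud-chloramphenicol slant cultures at 35 °C. Plates were incubated 24 h at 35 °C in a moist dark chamber. OD405 was read, and % inhibition was taken against a DMSO-matched growth control. Amphotericin B served as the positive control; duplicates.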

Candida albicans [9] = assay: Antifungal activity against Candida albicans ATCC 10231 assessed as inhibition of fungal growth at 100 uM after 24 hrs by microbroth dilution method; assay type: functional; settings: ATCC 10231, 24 h; summary of the method: as §2
Candida albicans [10] = assay: Antifungal activity against Candida albicans ATCC 10231 assessed as inhibition of fungal growth at 50 uM after 24 hrs by microbroth dilution method; assay type: functional; settings: ATCC 10231, 24 h; summary of the method: as §2
Candida albicans [11] = assay: Antifungal activity against Candida albicans ATCC 10231 assessed as inhibition of fungal growth at 25 uM after 24 hrs by microbroth dilution method; assay type: functional; settings: ATCC 10231, 24 h; summary of the method: as §2
Candida albicans [12] = assay: Antifungal activity against Candida albicans ATCC 10231 assessed as inhibition of fungal growth at 12.5 uM after 24 hrs by microbroth dilution method; assay type: functional; settings: ATCC 10231, 24 h; summary of the method: as §2
Cryptococcus neoformans [13] = assay: Antifungal activity against Cryptococcus neoformans ATCC 32264 assessed as inhibition of fungal growth after 48 hrs by microbroth dilution method; assay type: functional; settings: ATCC 32264, 48 h; for MIC: read-out: MIC100; summary of the method: as §1
Candida albicans [14] = assay: Antifungal activity against Candida albicans ATCC 10231 assessed as inhibition of fungal growth after 24 hrs by microbroth dilution method; assay type: functional; settings: ATCC 10231, 24 h; for MIC: read-out: MIC100; summary of the method: as §2
[15] = Toxicity in Poecilia reticulata assessed as mortality at 22.8 ug/ml after 24 hrs; assay type: organism-based; settings: in vivo, read-out: Activity
Summary of the method: (§3)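 Acute toxicity in guppy (P. reticulata): 10 fish per concentration held in jars with the test solution for 96 h. Peptide added from aqueous stock diluted in DMSO to the final concentration. Dead fish counted and removed every 24 h, and condition noted. Percent mortality recorded at 96 h. Two experiments, each in triplicate.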

[16] = Toxicity in Poecilia reticulata assessed as mortality at 22.8 ug/ml after 48 hrs; assay type: organism-based; settings: in vivo, read-out: Activity; summary of the method: as §3
[17] = Toxicity in Poecilia reticulata assessed as mortality at 22.8 ug/ml after 72 hrs; assay type: organism-based; settings: in vivo, read-out: Activity; summary of the method: as §3
[18] = Toxicity in Poecilia reticulata assessed as mortality at 22.8 ug/ml after 96 hrs; assay type: organism-based; settings: in vivo, read-out: Activity; summary of the method: as §3
[19] = Toxicity in Poecilia reticulata assessed as mortality at 16.4 ug/ml after 72 hrs; assay type: organism-based; settings: in vivo, read-out: Activity; summary of the method: as §3
[20] = Toxicity in Poecilia reticulata assessed as mortality at 16.4 ug/ml after 24 hrs; assay type: organism-based; settings: in vivo, read-out: Activity; summary of the method: as §3
[21] = Toxicity in Poecilia reticulata assessed as mortality at 16.4 ug/ml after 48 hrs; assay type: organism-based; settings: in vivo, read-out: Activity; summary of the method: as §3
[22] = Toxicity in Poecilia reticulata assessed as mortality at 16.4 ug/ml after 96 hrs; assay type: organism-based; settings: in vivo, read-out: Activity; summary of the method: as §3
[23] = Toxicity in Poecilia reticulata assessed as mortality at 13.6 ug/ml after 24 hrs; assay type: organism-based; settings: in vivo, read-out: Activity; summary of the method: as §3
[24] = Toxicity in Poecilia reticulata assessed as mortality at 13.6 ug/ml after 48 hrs; assay type: organism-based; settings: in vivo, read-out: Activity; summary of the method: as §3
[25] = Toxicity in Poecilia reticulata assessed as mortality at 13.6 ug/ml after 72 hrs; assay type: organism-based; settings: in vivo, read-out: Activity; summary of the method: as §3
[26] = Toxicity in Poecilia reticulata assessed as mortality at 13.6 ug/ml after 96 hrs; assay type: organism-based; settings: in vivo, read-out: Activity; summary of the method: as §3

Compound	inhibition at 200 µM (Cryptococcus neoformans [1]) [%]	inhibition at 100 µM (Cryptococcus neoformans [2]) [%]	inhibition at 50 µM (Cryptococcus neoformans [3]) [%]	inhibition at 25 µM (Cryptococcus neoformans [4]) [%]	inhibition at 12.5 µM (Cryptococcus neoformans [5]) [%]	inhibition at 6.25 µM (Cryptococcus neoformans [6]) [%]	inhibition at 3.125 µM (Cryptococcus neoformans [7]) [%]	inhibition at 200 µM (Candida albicans [8]) [%]	inhibition at 100 µM (Candida albicans [9]) [%]	inhibition at 50 µM (Candida albicans [10]) [%]	inhibition at 25 µM (Candida albicans [11]) [%]	inhibition at 12.5 µM (Candida albicans [12]) [%]	other results
C[C@@H]1[C@H](O)[C@@H](C)/C=C/C=C/C=C/C=C/C=C/C=C/C=C/[C@H](O[C@@H]2O[C@H](C)[C@@H](O)[C@H](N)[C@@H]2O)C[C@@H]2O[C@](O)(C[C@@H](O)C[C@@H](O)[C@H](O)CC[C@@H](O)C[C@@H](O)CC(=O)O[C@H]1C)C[C@H](O)[C@H]2C(=O)O [AMPHOTERICIN B]	100	100	100	100	100	100	100	100	100	100	100	100	–
C[C@H](N)C(=O)N[C@@H](C)C(=O)N[C@@H](C)C(=O)N[C@@H](C)C(N)=O (H-AAAA-NH2)	25	24.6	17.3	20.4	11.8	12.4	5.93	–	–	–	–	–	–
C[C@H](N)C(=O)N[C@@H](C)C(=O)N[C@@H](C)C(=O)N[C@@H](CCCCN)C(N)=O (H-AAAK-NH2)	70.6	62	57.9	43	31.1	0	0	–	–	–	–	–	–
C[C@H](NC(=O)[C@H](C)NC(=O)[C@H](C)NC(=O)[C@@H](N)CCCNC(=N)N)C(N)=O (H-RAAA-NH2)	38.4	8.45	8.43	8.9	6.08	4.96	0	–	–	–	–	–	–
CC[C@H](C)[C@H](NC(=O)[C@H](CCC(N)=O)NC(=O)[C@@H](N)CCCCN)C(=O)N[C@@H](CCCCN)C(N)=O (H-KQIK-NH2)	3.72	0	0	0	0	0	0	–	–	–	–	–	–
H-RQWKKWWQWRR-NH2	100	100	100	100	66.2	–	–	100	100	100	67.9	35.7	MIC50 (Cryptococcus neoformans [13]): ≤ 12.5 µM; MIC (Cryptococcus neoformans [13]): 25 µM; MIC50 (Candida albicans [14]): ≤ 25 µM; MIC (Candida albicans [14]): 50 µM; mortality at 24 h, 22.8 ug/ml [15]: 0%; mortality at 48 h, 22.8 ug/ml [16]: 0%; mortality at 72 h, 22.8 ug/ml [17]: 0%; mortality at 96 h, 22.8 ug/ml [18]: 0%
H-NRRMKWKK-NH2	63.6	34.8	23.3	6.71	6.64	–	–	11	4.59	0	0	0	–
H-RQIRRWWQW-NH2	100	100	100	100	83.3	–	–	100	100	100	50.7	19.1	MIC50 (Cryptococcus neoformans [13]): ≤ 12.5 µM; MIC80 (Cryptococcus neoformans [13]): ≤ 12.5 µM; MIC (Cryptococcus neoformans [13]): 25 µM; MIC50 (Candida albicans [14]): ≤ 25 µM; MIC (Candida albicans [14]): 50 µM; mortality at 72 h, 16.4 ug/ml [19]: 0%; mortality at 24 h, 16.4 ug/ml [20]: 0%; mortality at 48 h, 16.4 ug/ml [21]: 0%; mortality at 96 h, 16.4 ug/ml [22]: 0%
CC[C@H](C)[C@H](NC(=O)[C@H](CCC(N)=O)NC(=O)[C@@H](N)CCCNC(=N)N)C(=O)N[C@@H](CCCCN)C(N)=O (H-RQIK-NH2)	55.4	36.6	18.4	17.5	11.2	19.9	12.2	–	–	–	–	–	–
C[C@H](NC(=O)[C@H](C)NC(=O)[C@@H](N)CCCNC(=N)N)C(=O)N[C@@H](CCCCN)C(N)=O (H-RAAK-NH2)	78.6	69.7	67.5	39.1	26.3	14.1	0	–	–	–	–	–	–
H-RQIRRWWQWRR-NH2	100	100	100	100	51.2	–	–	100	100	100	46.6	22.9	MIC50 (Cryptococcus neoformans [13]): ≤ 12.5 µM; MIC (Cryptococcus neoformans [13]): 25 µM; MIC50 (Candida albicans [14]): ≤ 25 µM; MIC (Candida albicans [14]): 50 µM; mortality at 24 h, 13.6 ug/ml [23]: 0%; mortality at 48 h, 13.6 ug/ml [24]: 0%; mortality at 72 h, 13.6 ug/ml [25]: 0%; mortality at 96 h, 13.6 ug/ml [26]: 0%
CC[C@H](C)[C@H](NC(=O)[C@H](C)NC(=O)[C@@H](N)CCCNC(=N)N)C(=O)N[C@@H](CCCCN)C(N)=O (H-RAIK-NH2)	34.6	29.1	0	0	0	0	0	–	–	–	–	–	–
CC[C@H](C)[C@H](NC(=O)[C@@H](NC(=O)[C@@H](N)CCCNC(=N)N)[C@@H](C)CC)C(=O)N[C@@H](CCCCN)C(N)=O (H-RIIK-NH2)	42	39.7	11.5	20.9	12.6	14.5	8.74	–	–	–	–	–	–
CC[C@H](C)[C@H](NC(=O)[C@H](CCC(N)=O)NC(=O)[C@@H](N)CCCNC(=N)N)C(=O)N[C@@H](CCCNC(=N)N)C(N)=O (H-RQIR-NH2)	65.7	40.2	18.8	19.3	3.34	0	0	–	–	–	–	–	–
CC(=O)N1CCN(c2ccc(OCC3COC(Cn4ccnc4)(c4ccc(Cl)cc4Cl)O3)cc2)CC1 (stereo unspecified) [KETOCONAZOLE]	100	100	100	100	100	100	100	100	100	100	100	100	–
C[C@H](NC(=O)[C@H](CCC(N)=O)NC(=O)[C@@H](N)CCCNC(=N)N)C(=O)N[C@@H](CCCCN)C(N)=O (H-RQAK-NH2)	0	0	0	0	0	0	0	–	–	–	–	–	–
CC[C@H](C)[C@H](NC(=O)[C@@H](N)CCCCN)C(=O)N[C@@H](CCC(N)=O)C(=O)N[C@@H](CCCNC(=N)N)C(N)=O (H-KIQR-NH2)	47.6	44.1	30.9	26.9	25.1	21.2	20.9	–	–	–	–	–	–
